Published values of several laboratories.
Target: Serine/threonine-protein kinase RIO1 (RIOK1, Homo sapiens, UniProt Q9BRS2)
Residues used in one study (Q9BRS2 1-568): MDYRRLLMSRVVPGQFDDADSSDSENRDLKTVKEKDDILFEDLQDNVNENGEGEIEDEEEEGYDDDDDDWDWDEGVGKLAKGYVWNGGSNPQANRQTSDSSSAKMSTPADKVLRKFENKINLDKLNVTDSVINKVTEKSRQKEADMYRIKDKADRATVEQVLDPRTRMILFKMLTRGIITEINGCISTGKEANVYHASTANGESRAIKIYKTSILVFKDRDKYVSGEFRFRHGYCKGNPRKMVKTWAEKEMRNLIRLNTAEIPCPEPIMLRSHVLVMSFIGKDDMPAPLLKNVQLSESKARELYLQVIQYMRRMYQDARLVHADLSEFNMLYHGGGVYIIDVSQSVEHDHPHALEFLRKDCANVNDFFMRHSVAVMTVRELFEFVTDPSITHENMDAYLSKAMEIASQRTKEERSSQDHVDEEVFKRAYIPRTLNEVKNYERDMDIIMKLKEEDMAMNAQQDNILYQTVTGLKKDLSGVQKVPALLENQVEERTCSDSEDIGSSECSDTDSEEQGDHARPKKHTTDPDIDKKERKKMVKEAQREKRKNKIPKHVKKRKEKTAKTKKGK

Compound	observed	method	tested at	remaining binding [%]
CCC(=N\O)/C(C)=C/c1ccc(F)cc1	cell-free assay	competition with immobilised ligand	1 µM	80
CN(C)c1nccc(-c2cnc3ncccn23)n1	binding		1 µM	100
O=C(Nc1c[nH]nc1C(=O)NC1CCNCC1)c1cc(F)cc(F)c1	binding	competition with immobilised ligand	1 µM	68
C[C@@H]1CN(c2cc(-c3n[nH]c4ccc(OC5(C)CC5)cc34)ncn2)C[C@H](C)O1	cell-free assay	competition with immobilised ligand	0.1 µM	100
O=C(c1ccc(Nc2ncc(Cl)c(-c3ccc(Cl)s3)n2)cc1)N1CCC(N2CCCC2)CC1	binding	competition with immobilised ligand	1 µM	0
Cc1cnn2ncc(-c3ccnc(N(C)C)n3)c2c1	binding		1 µM	98
O=C(NCCCN1CCOCC1)c1ccc(Nc2ncc(Cl)c(-c3ccc(Cl)s3)n2)cc1	binding	competition with immobilised ligand	1 µM	0.05
CC1CCCN1c1nccc(-c2cnn3ncccc23)n1 (stereo not shown)	binding		1 µM	100
FC(F)(F)Oc1cccc(-c2cnc3ccc(-c4ccncc4)nn23)c1	cell-free assay	competition with immobilised ligand	5 µM	17
CN(CCCC(F)(F)F)c1nccc(-c2cnn3ncccc23)n1	binding		1 µM	100
O=C(NCc1ncc(C(F)(F)F)cc1Cl)c1ccc2c(c1)C1(CCS(=O)(=O)CC1)[C@@H](C1CC1)N2S(=O)(=O)c1ccc(F)cc1	cell-free assay	competition with immobilised ligand	1 µM	78
c1cncc(-c2cccc(Nc3nccc(NC4CCCCC4)n3)c2)c1	binding	competition with immobilised ligand	10 µM	26
Cn1cc(Cl)c2c(Oc3c(F)cc(Nc4cc(Cl)nc(N)n4)cc3F)ccnc21	cell-free assay	competition with immobilised ligand	0.1 µM	100
Cc1cnc(Nc2ccc(C(=O)N3CCC(N4CCCC4)CC3)cc2)nc1-c1cc2ccccc2s1	binding	competition with immobilised ligand	1 µM	0
CN(c1nccc(-c2cnn3ncccc23)n1)C1CC1	binding		1 µM	100
CNCc1ccccc1-c1csc([C@H](C)Nc2nc(C)nc3cc(OC)c(OC)cc23)c1	cell-free assay	competition with immobilised ligand	1 µM	96
CCN1CCN(Cc2ccc(C(=O)Nc3ccc(C)c(Oc4ccc5c(c4)CC(=O)N5)c3)cc2C(F)(F)F)CC1	binding	competition with immobilised ligand	1 µM	90
Cc1nc(Cc2cccc(C(F)(F)F)c2)sc1-c1ccc(C(N)=O)nc1	cell-free assay	competition with immobilised ligand	1 µM	94
CN(C)c1nccc(-c2cnn3ncccc23)n1	binding		1 µM	100
CNC(=O)[C@@H]1CC[C@@H](n2c(-c3ccc4cnccc4c3)nc3ccc(C(=O)NCc4cccc(C(N)=O)c4)cc32)C1	binding	competition with immobilised ligand	1 µM	100
C[C@@H]1CCN(c2nccc(-c3cnn4ncccc34)n2)C1	binding		1 µM	75
COc1ccc2c(c1)O[C@@H](c1ccc(OC)c(OC)c1)C[C@H]2NC(=O)C1(c2ccc3c(c2)OC(F)(F)O3)CC1	cell-free assay	competition with immobilised ligand	1 µM	100
